Measurements published in ChEMBL document CHEMBL4184225, “Discovery of selective 2,4-diaminoquinazoline toll-like receptor 7 (TLR 7) agonists” (Bioorg Med Chem Lett, 2018).

Columns and labels:
[1] = target: T1, Toll-like receptor 7 (Homo sapiens) (UniProt Q9NYK1); assay: Agonist activity at human TLR7 expressed in HEK293 cells assessed as induction of receptor activation incubated for 6 hrs by NF-kappaB-luciferase reporter gene assay; type: cell-based
T1 sequence (whole entry): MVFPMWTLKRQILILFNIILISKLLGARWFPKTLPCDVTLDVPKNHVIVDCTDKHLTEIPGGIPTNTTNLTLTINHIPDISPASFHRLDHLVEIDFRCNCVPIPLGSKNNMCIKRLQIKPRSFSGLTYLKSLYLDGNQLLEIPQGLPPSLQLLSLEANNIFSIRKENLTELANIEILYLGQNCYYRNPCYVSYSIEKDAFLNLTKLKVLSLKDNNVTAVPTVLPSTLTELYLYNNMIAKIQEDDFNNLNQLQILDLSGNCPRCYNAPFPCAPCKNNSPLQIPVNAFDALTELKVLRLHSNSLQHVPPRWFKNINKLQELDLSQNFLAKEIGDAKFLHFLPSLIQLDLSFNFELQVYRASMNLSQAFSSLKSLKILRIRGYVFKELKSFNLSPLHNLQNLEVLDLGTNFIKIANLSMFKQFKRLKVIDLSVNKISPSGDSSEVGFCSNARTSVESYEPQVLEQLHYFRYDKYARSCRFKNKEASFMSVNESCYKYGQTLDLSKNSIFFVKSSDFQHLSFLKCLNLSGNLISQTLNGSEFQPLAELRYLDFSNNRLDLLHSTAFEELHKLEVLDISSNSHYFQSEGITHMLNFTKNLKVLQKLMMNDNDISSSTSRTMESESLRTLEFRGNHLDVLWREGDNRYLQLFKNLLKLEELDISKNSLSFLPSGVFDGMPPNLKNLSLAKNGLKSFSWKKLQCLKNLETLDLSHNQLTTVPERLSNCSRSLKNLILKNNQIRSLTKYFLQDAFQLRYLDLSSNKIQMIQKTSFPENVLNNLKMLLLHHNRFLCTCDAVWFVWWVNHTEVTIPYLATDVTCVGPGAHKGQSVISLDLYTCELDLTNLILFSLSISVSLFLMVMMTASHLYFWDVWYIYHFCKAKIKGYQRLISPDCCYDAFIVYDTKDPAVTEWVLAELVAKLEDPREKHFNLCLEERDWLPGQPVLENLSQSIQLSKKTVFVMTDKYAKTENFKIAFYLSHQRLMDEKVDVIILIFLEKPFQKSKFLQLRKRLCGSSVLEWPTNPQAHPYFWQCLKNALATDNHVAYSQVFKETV
Method in brief: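 HEK293 cells transiently transfected overnight with CMV-TLR7 (wild type or dLRR2 mutant) plus NFκB-luc plasmids. Seeded at 1.67 x 10^5 cells/mL onto compound in 4% DMSO (stock), 6 h at 37°C, 5% CO2, luciferase readout. Quadruplicate dose-response. LEC is the concentration giving an effect at least two-fold above assay SD. Values averaged over independent experiments where repeated.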

[2] = target: T1, Toll-like receptor 7 (Homo sapiens); assay: Agonist activity at TLR7 in human PBMC assessed as suppression of HCV replicon replication in human HuH7 luc/neo cells harboring RNA encoding bicistronic expression construct comprising wild type HCV type 1b NS3-NS5B regions exposed to conditioned media from compound treated PBMCs by luciferase reporter gene assay; type: cell-based
Method in brief: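 PBMCs from buffy coats of at least two donors (Ficoll), in RPMI with 10% human AB serum, 2 x 10^5 cells/well, incubated overnight with compound. Supernatant transferred onto Huh7-luc/neo replicon cells plated the day before (2.2 x 10^3/well). Luciferase read after 24 h. EC50 is the concentration applied to PBMCs giving 50% luciferase reduction. Recombinant IFN-α2a standard.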

Toll-like receptor 8 = target: T2, Toll-like receptor 8 (Homo sapiens, UniProt Q9NR97); assay: Agonist activity at human TLR8 expressed in HEK293 cells assessed as induction of receptor activation incubated for 6 hrs by NF-kappaB-luciferase reporter gene assay; type: cell-based; conditions: hek293, 6 h
T2 sequence (Q9NR97 whole entry): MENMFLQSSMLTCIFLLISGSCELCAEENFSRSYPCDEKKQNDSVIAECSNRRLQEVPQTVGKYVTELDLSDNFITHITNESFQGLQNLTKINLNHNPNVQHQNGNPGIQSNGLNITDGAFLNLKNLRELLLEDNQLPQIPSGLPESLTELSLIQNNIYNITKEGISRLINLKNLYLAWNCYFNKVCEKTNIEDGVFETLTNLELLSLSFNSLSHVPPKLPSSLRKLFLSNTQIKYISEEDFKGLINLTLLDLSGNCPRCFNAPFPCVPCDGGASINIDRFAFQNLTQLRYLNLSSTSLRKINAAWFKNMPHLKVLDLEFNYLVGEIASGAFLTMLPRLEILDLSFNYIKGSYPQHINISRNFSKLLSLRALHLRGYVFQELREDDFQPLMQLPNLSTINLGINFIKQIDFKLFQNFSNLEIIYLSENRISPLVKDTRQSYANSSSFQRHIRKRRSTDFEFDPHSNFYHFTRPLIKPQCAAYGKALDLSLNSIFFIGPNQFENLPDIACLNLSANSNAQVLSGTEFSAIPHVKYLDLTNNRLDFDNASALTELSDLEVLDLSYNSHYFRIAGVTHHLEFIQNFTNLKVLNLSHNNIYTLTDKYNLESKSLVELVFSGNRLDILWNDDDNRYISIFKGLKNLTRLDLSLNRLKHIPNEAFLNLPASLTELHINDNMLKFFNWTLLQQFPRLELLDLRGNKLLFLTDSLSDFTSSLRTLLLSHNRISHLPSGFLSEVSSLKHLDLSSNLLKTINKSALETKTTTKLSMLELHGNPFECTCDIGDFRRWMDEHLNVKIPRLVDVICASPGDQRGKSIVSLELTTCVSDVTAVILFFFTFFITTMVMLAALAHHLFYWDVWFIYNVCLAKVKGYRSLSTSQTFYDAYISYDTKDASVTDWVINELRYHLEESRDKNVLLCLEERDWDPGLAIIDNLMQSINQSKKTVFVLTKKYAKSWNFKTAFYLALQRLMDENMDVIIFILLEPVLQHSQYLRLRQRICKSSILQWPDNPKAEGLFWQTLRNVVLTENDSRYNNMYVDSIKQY
Method in brief: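 HEK293 cells transiently transfected overnight at 37°C with CMV-TLR8 plasmid (wild type or dLRR2 mutant) plus NFκB-luc reporter, then exposed to compound for 6 h at 37°C, 5% CO₂. Luciferase read-out. Quadruplicate dose-response. LEC is the concentration giving an effect at least two-fold above the assay SD, averaged over two or more independent experiments.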

[3] = Cytotoxic activity against HEK293 cells assessed as reduction in cell viability incubated for 6 hrs; type: cell-based; conditions: human
Method in brief: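 HEK293 cells transfected with the CMV-TLR7 construct alone, treated with a compound dilution series for 6 h at 37°C, 5% CO₂. Viability read by ATP luminescence. Reported as CC50.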

[4] = Metabolic stability in mouse liver microsomes assessed as drug metabolism after 15 mins at 1 uM; type: ADME, microsome; conditions: read-out: Drug metabolism
Method in brief: (§1)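 Compound at 1µM incubated with liver microsomes of the stated species. Percent of compound metabolized after 15 min.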

[5] = Metabolic stability in human liver microsomes assessed as drug metabolism after 15 mins at 1 uM; type: ADME, microsome; conditions: read-out: Drug metabolism; method in brief: as §1

SMILES | MEC [1] [µM] | MEC [2] [µM] | MEC (Toll-like receptor 8) [µM] | CC50 at 6 h [3] [µM] | metabolised at 0.25 h, 1 µM [4] [%] | metabolised at 0.25 h, 1 µM [5] [%]
CCCCNc1nc(N)nc2cccc(CC3CCCC3)c12 | 0.12 | 0.09 | > 25 | > 25 | – | –
CCCCNc1nc(N)nc2cc(CO)ccc12 | 0.1 | 0.05 | 0.1 | > 18 | – | –
CCCCNc1nc(N)nc2ccc(CO)cc12 | 0.9 | 0.14 | 0.2 | > 18 | – | –
CCCCNc1nc(N)nc2cc(CN(C)C)ccc12 | 0.2 | 0.04 | 0.04 | > 18 | – | –
COCCCNc1nc(N)nc2ccccc12 | 0.46 | 0.04 | 0.01 | > 25 | – | –
CCCCNc1nc(N)nc2cccc(C(=O)N[C@@H](C)c3ccccc3OC)c12 | 0.28 | 0.14 | > 25 | > 25 | 99 | 99
CCCCNc1nc(N)nc2ccc(C#N)cc12 | > 25 | 13.2 | 7.1 | > 18 | – | –
CCCCNc1nc(N)nc2ccc(C(C)=O)cc12 | 6.1 | 2.39 | 1.9 | > 18 | – | –
CCCCNc1nc(N)nc2cccc(OCCOC)c12 | 0.1 | 0.12 | 0.2 | > 25 | 98 | 59
CCCCNc1nc(N)nc2cc(OC)c(OC)cc12 | 10 | 2.05 | 1.1 | > 18 | – | –
CCCCNc1nc(N)nc2cccc(CCc3ccccc3)c12 | 0.13 | 0.27 | 0.47 | > 25 | 97 | 24
CC(C)CCNc1nc(N)nc2ccccc12 | > 25 | 1.5 | 2.11 | > 25 | – | –
CCCCNc1nc(N)nc2c(F)cccc12 | 0.2 | 0.07 | 0.3 | > 18 | – | –
CCCCNc1nc(N)nc2cccc(C(=O)N[C@@H](C)c3cccc(OC)c3)c12 | 0.37 | 0.5 | > 25 | > 25 | 96 | 97
CCCCCNc1nc(N)nc2ccccc12 | 0.06 | 0.04 | 0.1 | > 25 | – | –
CCCCNc1nc(N)nc2cccc(Cl)c12 | 1 | 0.17 | – | > 25 | 88 | 99
